# According to ChEMBL document CHEMBL3526116, “Toxicological evaluation of acyl glucuronides of nonsteroidal anti-inflammatory drugs using human embryonic kidney 293 cells stably expressing human UDP-glucuronosyltransferase and human hepatocytes” (Drug Metab Dispos, 2011):
# Experiments:
# [1] = target: T1, UDP-glucuronosyltransferase 1A3 (Homo sapiens, UniProt P35503); experiment: Activity of human UGT1A3 expressed in HEK293 cells assessed as enzyme-mediated ibuprofen acyl-beta-D-glucuronide formation at 1 mM measured at 24 hrs by LC-MS/MS analysis; format: ADME, cell-based; settings: hek293, 24 h, 1000 µM
# T1 sequence (P35503 whole entry): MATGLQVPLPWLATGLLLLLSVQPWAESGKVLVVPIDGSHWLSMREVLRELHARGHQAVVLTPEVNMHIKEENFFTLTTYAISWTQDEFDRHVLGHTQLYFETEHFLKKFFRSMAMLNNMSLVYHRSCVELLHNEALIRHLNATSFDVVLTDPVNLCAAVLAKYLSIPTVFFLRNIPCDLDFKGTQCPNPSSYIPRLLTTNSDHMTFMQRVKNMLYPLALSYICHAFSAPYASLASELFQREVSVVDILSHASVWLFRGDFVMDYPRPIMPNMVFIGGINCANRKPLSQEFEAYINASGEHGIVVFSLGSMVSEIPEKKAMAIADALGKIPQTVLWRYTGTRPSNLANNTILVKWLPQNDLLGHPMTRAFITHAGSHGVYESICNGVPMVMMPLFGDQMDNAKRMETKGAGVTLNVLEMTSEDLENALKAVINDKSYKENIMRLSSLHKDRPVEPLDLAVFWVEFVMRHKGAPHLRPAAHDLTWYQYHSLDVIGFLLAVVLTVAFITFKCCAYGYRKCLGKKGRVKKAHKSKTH
# Method in brief: (§1)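 HEK293 stably expressing human UGT1A3 (G418-selected), 2 x 10^5 cells/well in 1 mL DMEM with 0.5% FBS, exposed immediately to drug for 6, 12 or 24 h; DMSO ≤0.1% final. Cells and medium separated by centrifugation, cell fraction resuspended in PBS; aliquots mixed 1:1 with methanol/acetic acid (100:1), spun, supernatant analysed by LC-MS/MS. Triplicate determinations, mean ± SD.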
# Hepatocyte [2] = experiment: Cytotoxicity against human hepatocytes assessed as decrease in cell viability by measuring intracellular ATP content at 1 mM measured at 6 hrs by CellTiter-Glo luminescent assay in absence of acyl glucuronidation inhibitor (-)-borneol; format: cell-based; settings: 1000 µM
# Method in brief: (§2)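 Human hepatocytes (pooled, cryopreserved), 2 × 10^4 cells/well on collagen in HCM with 0.5% FBS and 10 nM estradiol; 30-min preincubation ± 1 mM (-)-borneol, then drug 6 h. Intracellular ATP measured by CellTiter-Glo luminescence, percent of control cells. Triplicates, mean ± SD.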
# HEK293 [3] = experiment: Cytotoxicity against HEK293 cells expressing UGT1A4 assessed as decrease in cell viability at 1 mM by MTT assay; format: ADME, cell-based; settings: human, hek293, 1000 µM; TDE = time-dependent effect
# HEK293 [4] = experiment: Cytotoxicity against HEK293 cells expressing UGT1A4 assessed as decrease in cell viability by measuring intracellular ATP content at 1 mM by CellTiter-Glo luminescent assay; format: ADME, cell-based; settings: human, hek293, 1000 µM; TDE = time-dependent effect
# Method in brief: (§3)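 UGT1A3 or UGT1A4 stable HEK293 cells, 2 x 10^4 cells/well in 0.1 mL DMEM with 0.5% FBS, drug for 6, 12 or 24 h. Viability from intracellular ATP via CellTiter-Glo luminescence, expressed as percent of control cells. Mean ± SD of triplicates.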
# HEK293 [5] = experiment: Cytotoxicity against mock transfected HEK293 cells assessed as decrease in cell viability at 1 mM by MTT assay; format: cell-based; settings: human, hek293, 1000 µM; TDE = time-dependent effect
# HEK293 [6] = experiment: Cytotoxicity against mock transfected HEK293 cells assessed as decrease in cell viability by measuring intracellular ATP content at 1 mM by CellTiter-Glo luminescent assay; format: cell-based; settings: human, hek293, 1000 µM; TDE = time-dependent effect
# Method in brief: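 Mock-transfected HEK293 cells seeded at 2 x 10^4 cells/well in DMEM with 0.5% FBS, drug added at once and incubated 6, 12 or 24 h. Viability read either by WST-8 (CCK-8) formazan absorbance at 450 nm or by intracellular ATP luminescence (CellTiter-Glo), as percent of control cells; mean ± SD of triplicates. Final DMSO ≤0.1%.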
# HEK293 [7] = experiment: Cytotoxicity against HEK293 cells expressing UGT assessed as decrease in cell viability at 1 mM measured up to 72 hrs by MTT assay; format: ADME, cell-based; settings: human, hek293, 72 h, 1000 µM
# Method in brief: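 Mock and UGT1A3/UGT1A4 stable HEK293 cells given drug for up to 72 h; viability measured by WST-8-based MTT assay.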
# Hepatocyte [8] = experiment: Cytotoxicity against human hepatocytes assessed as decrease in cell viability by measuring intracellular ATP content at 1 mM measured at 6 hrs by CellTiter-Glo luminescent assay in presence of acyl glucuronidation inhibitor (-)-borneol; format: cell-based; settings: 1000 µM; method in brief: as §2
# Hepatocyte [9] = experiment: Cytotoxicity against human hepatocytes assessed as decrease in cell viability at 1 mM measured at 6 hrs […] in presence of acyl glucuronidation inhibitor (-)-borneol; format: cell-based; settings: 1000 µM
# Hepatocyte [10] = experiment: Cellular uptake in human hepatocytes at 1 mM measured at 6 hrs by LC-MS/MS analysis in presence of acyl glucuronidation inhibitor (-)-borneol; format: ADME, cell-based; settings: 1000 µM
# Method in brief: (§4)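 Cryopreserved pooled human hepatocytes on collagen-coated wells, 2 × 10^5 cells/well in HCM medium with 0.5% FBS, preincubated 30 min with or without 1 mM (-)-borneol, then drug for 6 h; DMSO ≤0.2% final. Parent drug in cell fraction measured by LC-MS/MS after methanol/acetic acid extraction. Mean ± SD of triplicates.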
# Hepatocyte [11] = experiment: Cellular uptake in human hepatocytes at 1 mM measured at 6 hrs by LC-MS/MS analysis in absence of acyl glucuronidation inhibitor (-)-borneol; format: ADME, cell-based; settings: 1000 µM; method in brief: as §4
# HEK293 [12] = experiment: Genotoxicity in HEK293 cells expressing UGT1A3 assessed as DNA strand breaks at 1 mM after 24 hrs by comet assay; format: toxicity, cell-based; settings: human, hek293, 24 h, 1000 µM
# Method in brief: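 Alkaline comet assay: HEK/UGT1A3 cells seeded 24 h before, treated 24 h in DMEM with 0.5% FBS (vehicle 0.1% DMSO; MMS 0.1 mM positive control). Cells embedded in LMP agarose, lysed 1 h at 4°C at pH 10, unwound 30 min in NaOH/EDTA, electrophoresed 300 mA 20 min, ethidium-stained; tail moment scored on 150-180 comets over >3 experiments, median (IQR).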
# [13] = target: T2, UDP-glucuronosyltransferase 1A4 (Homo sapiens, UniProt P22310); experiment: Activity of human UGT1A4 expressed in HEK293 cells assessed as enzyme-mediated ibuprofen acyl-beta-D-glucuronide formation at 1 mM measured at 24 hrs by LC-MS/MS analysis; format: ADME, cell-based; settings: hek293, 24 h, 1000 µM
# T2 sequence (P22310 whole entry): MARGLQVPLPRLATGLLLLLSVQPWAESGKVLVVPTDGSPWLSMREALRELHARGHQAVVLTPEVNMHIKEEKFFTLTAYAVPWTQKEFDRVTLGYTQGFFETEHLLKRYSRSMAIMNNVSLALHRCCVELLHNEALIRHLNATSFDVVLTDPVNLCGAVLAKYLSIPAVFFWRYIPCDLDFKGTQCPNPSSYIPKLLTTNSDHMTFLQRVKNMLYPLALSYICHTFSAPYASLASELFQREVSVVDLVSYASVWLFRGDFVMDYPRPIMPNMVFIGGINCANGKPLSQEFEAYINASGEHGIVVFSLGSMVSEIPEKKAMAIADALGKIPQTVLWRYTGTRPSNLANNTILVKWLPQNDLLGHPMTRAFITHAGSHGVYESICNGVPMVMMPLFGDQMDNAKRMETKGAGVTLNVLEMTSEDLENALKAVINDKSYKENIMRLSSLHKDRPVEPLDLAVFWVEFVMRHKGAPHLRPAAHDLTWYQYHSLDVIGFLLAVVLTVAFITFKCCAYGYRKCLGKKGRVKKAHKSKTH
# Method in brief: (§5)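 HEK293 stably expressing human UGT1A4, 2 x 10^5 cells/well in DMEM with 0.5% FBS, drug exposure 6–24 h, DMSO ≤0.1% final. Acyl glucuronide in cell fraction and medium measured by LC-MS/MS after methanol/acetic acid (100:1) precipitation and centrifugation. Triplicate determinations.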
# HEK293 [14] = experiment: Cytotoxicity against HEK293 cells expressing UGT1A3 assessed as decrease in cell viability at 1 mM by MTT assay; format: ADME, cell-based; settings: human, hek293, 1000 µM; TDE = time-dependent effect
# HEK293 [15] = experiment: Cytotoxicity against HEK293 cells expressing UGT1A3 assessed as decrease in cell viability by measuring intracellular ATP content at 1 mM by CellTiter-Glo luminescent assay; format: ADME, cell-based; settings: human, hek293, 1000 µM; TDE = time-dependent effect; method in brief: as §3
# HEK293 [16] = experiment: Cytotoxicity against HEK293 cells expressing UGT assessed as LDH leakage at 1 mM after 6 to 24 hrs by spectrophotometric analysis relative to total cell LDH level; format: ADME, cell-based; settings: human, hek293, 1000 µM
# Method in brief: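 Stable UGT-expressing or mock HEK293 lines in DMEM with 0.5% FBS, 2 x 10^4 cells/well, drug for 6, 12 or 24 h. LDH released into medium read at 490 nm (690 nm reference); percentage calculated against maximum release from control cells lysed with 1% Triton X-100.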
# [17] = target: T1, UDP-glucuronosyltransferase 1A3; experiment: Activity of human UGT1A3 expressed in HEK293 cells assessed as enzyme-mediated ketoprofen acyl-beta-D-glucuronide formation at 1 mM measured at 24 hrs by LC-MS/MS analysis; format: ADME, cell-based; settings: hek293, 24 h, 1000 µM; method in brief: as §1
# [18] = target: T2, UDP-glucuronosyltransferase 1A4; experiment: Activity of human UGT1A4 expressed in HEK293 cells assessed as enzyme-mediated ketoprofen acyl-beta-D-glucuronide formation at 1 mM measured at 24 hrs by LC-MS/MS analysis; format: ADME, cell-based; settings: hek293, 24 h, 1000 µM; method in brief: as §5
SMILES,Drug metabolism [1],Activity (Hepatocyte [2]),Activity (HEK293 [3]),Activity (HEK293 [4]),Activity (HEK293 [5]),Activity (HEK293 [6]),Activity (HEK293 [7]),Activity (Hepatocyte [8]),Activity (Hepatocyte [9]),Drug uptake (Hepatocyte [10]),Drug uptake (Hepatocyte [11]),Activity (HEK293 [12]),Drug metabolism [13],Activity (HEK293 [14]),Activity (HEK293 [15]),Activity (HEK293 [16]) [%],Drug metabolism [17],Drug metabolism [18]
CC(C)Cc1ccc(C(C)C(=O)O)cc1 (configuration not stated) [IBUPROFEN],metabolite_detected,Toxic,tde,tde,tde,tde,Non-toxic,Toxic,Toxic,Active,Active,Non-toxic,metabolite_not_detected,tde,tde,< 5.4,,
CC(C(=O)O)c1cccc(C(=O)c2ccccc2)c1 (configuration not stated) [KETOPROFEN],,,tde,tde,tde,tde,Non-toxic,,,,,Non-toxic,,tde,tde,< 5.4,metabolite_detected,metabolite_not_detected
